Laboratory results: PMC3646928 (Peptides, 2013)

What was measured:
protein-free HJ DNA = test: Non-competitive HJ band shift; type: binding
E. coli MG1655 cells = test: Bacterial TUNEL assay; type: cell-based; conditions: highest concentration tested, 1.5 hours
How it was run: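 E. coli MG1655 grown as for MIC testing: overnight culture diluted 1:100 in Mueller Hinton broth, grown to OD600 0.08–0.1, then exposed to peptide for 1.5 h. Cells pelleted and resuspended in 1× PBS. TdT labels 3′-OH ends with fluorescein-dUTP; TOTO-3 counterstains DNA. Flow cytometry (488 nm FITC, 633 nm APC; 50,000 events). TUNEL-positive expressed as fraction of TOTO-3-positive cells, normalized to DMSO-treated cells.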

## KWWRGGRWWK
protein-free HJ DNA
  shift of protein-free HJ DNA in EMSA (specific shift): caused a change in the mobility of protein-free HJ DNA similar to shifts seen with (WRWYCR)2

## WRWYCR
E. coli MG1655 cells
  TUNEL-positive cells: 75.6 ± 2.2%

## WRWYGGYWRW
protein-free HJ DNA
  shift of protein-free HJ DNA in EMSA (specific shift): Neither WRWYGGYWRW nor WYCRGGRCYW caused specific shifts at low peptide concentrations

## WYCRGGRCYW
protein-free HJ DNA
  shift of protein-free HJ DNA in EMSA (specific shift): Neither WRWYGGYWRW nor WYCRGGRCYW caused specific shifts at low peptide concentrations
